ChEMBL document CHEMBL3352517, “Anti-inflammatory ursane- and oleanane-type triterpenoids from Vitex negundo var. cannabifolia” (J Nat Prod, 2014)

Columns and labels:
RAW264.7 [1] = test: Anti-inflammatory activity in mouse RAW264.7 cells assessed as inhibition of lipopolysaccharide-induced nitric oxide production at 80 uM incubated for 24 hrs by Griess reagent based assay; type: functional; settings: RAW264.7, 24 h
RAW264.7 [2] = test: (§1) Cytotoxicity against mouse RAW264.7 cells assessed as cell viability at 40 uM by MTT assay; type: cell-based; settings: raw264.7, 40 µM
[3] = as §1; type: cell-based; settings: RAW264.7 cells, read-out: Activity
RAW264.7 [4] = test: Anti-inflammatory activity in mouse RAW264.7 cells assessed as inhibition of lipopolysaccharide-induced nitric oxide production incubated for 24 hrs by Griess reagent based assay; type: functional, cell-based; settings: RAW264.7, 24 h
How it was run: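 LPS-stimulated RAW 264.7 macrophages; NO production read by Griess assay; inhibition expressed as IC50 (μM).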

| IC50 (RAW264.7 [4]) | Structure (SMILES) | inhibition at 80 µM (RAW264.7 [1]) | Activity (RAW264.7 [2]) | viability at 40 µM [3] |
| --- | --- | --- | --- | --- |
| – | C[C@H]1[C@H](C)CC[C@@]23CC[C@@]4(C)[C@]5(C)CC[C@H]6C(C)(C)[C@H](O)[C@H](O)C[C@]6(C)[C@H]5CC(=O)[C@]4(OC2=O)[C@H]13 | < 50% | Non-toxic | – |
| – | CC1(C)CC[C@@]23CC[C@@]4(C)[C@]5(C)CC[C@H]6C(C)(C)[C@H](O)[C@H](O)C[C@]6(C)[C@H]5CC(=O)[C@]4(OC2=O)[C@@H]3C1 | – | – | < 70% |
| – | C[C@@H]1CC[C@]2(C(=O)O)CC[C@]3(C)C(=CC[C@@H]4[C@@]5(C)C[C@@H](O)[C@@H](O)C(C)(C)[C@@H]5CC[C@]43C)[C@@H]2[C@]1(C)O [EUSCAPHIC ACID] | < 50% | Non-toxic | – |
| – | C[C@H]1[C@H](C)CC[C@]2(C(=O)O)CC[C@]3(C)C(=CC[C@@H]4[C@@]5(C)C[C@@H](O)[C@@H](O)C(C)(C)[C@@H]5CC[C@]43C)[C@H]12 [PYGENIC ACID A] | – | – | < 70% |
| – | CC1(C)[C@H](O)[C@H](O)C[C@]2(C)[C@H]3CC=C4[C@@H]5C[C@](C)(CO)CC[C@]5(C(=O)O)CC[C@@]4(C)[C@]3(C)CC[C@@H]12 | < 50% | Non-toxic | – |
| – | CC1(C)[C@@H]2C[C@@]3(CC[C@]4(C)[C@@H]5[C@@H]3[C@@H]1O[C@]5(O)C[C@@H]1[C@@]3(C)C[C@@H](O)[C@@H](O)C(C)(C)[C@@H]3CC[C@]14C)C(=O)O2 | < 50% | Non-toxic | – |
| 34 µM | C[C@H]1[C@H](C)CC[C@@]23CC[C@]4(C)[C@](OC2=O)([C@H](O)C[C@@H]2[C@@]5(C)C[C@@H](O)[C@@H](O)C(C)(C)[C@@H]5CC[C@]24C)[C@H]13 | – | Non-toxic | – |
| 27.7 µM | CC1(C)CC[C@]2(C(=O)O)CC[C@]3(C)C(=CC[C@@H]4[C@@]5(C)C[C@@H](O)[C@@H](O)C(C)(C)[C@@H]5CC[C@]43C)[C@@H]2C1 | – | Non-toxic | – |
| – | C[C@H]1[C@H](C)CC[C@]2(C(=O)O)CC[C@]3(C)C(=CC[C@@H]4[C@@]5(C)CC[C@H](O)C(C)(C)[C@@H]5CC[C@]43C)[C@H]12 [URSOLIC ACID] | – | – | < 70% |
| 24.9 µM | C[C@@H]1CC[C@]2(C(=O)O)CC[C@]3(C)C(=CC[C@@H]4[C@@]5(C)C[C@@H](O)[C@H](O)C(C)(C)[C@@H]5CC[C@]43C)[C@@H]2[C@]1(C)O [TOMENTIC ACID] | – | Non-toxic | – |
| – | C[C@H]1[C@H](C)CC[C@]2(C(=O)O)CC[C@]3(C)C(=CC[C@@H]4[C@@]5(C)C[C@@H](O)[C@H](O)C(C)(C)[C@@H]5CC[C@]43C)[C@H]12 [COROSOLIC ACID] | – | – | < 70% |
| 26.1 µM | C=C1CC[C@]2(C(=O)O)CC[C@]3(C)C(=CC[C@@H]4[C@@]5(C)C[C@@H](O)[C@@H](O)C(C)(C)[C@@H]5CC[C@]43C)[C@@H]2[C@H]1C | – | Non-toxic | – |
| – | C[C@@H]1[C@@H]2C[C@@]3(CC[C@]4(C)[C@@H]5[C@@H]3[C@]1(C)O[C@]5(O)C[C@@H]1[C@@]3(C)C[C@@H](O)[C@@H](O)C(C)(C)[C@@H]3CC[C@]14C)C(=O)O2 | < 50% | Non-toxic | – |
| 40.5 µM | CC1(C)CC[C@]2(C(=O)O)CC[C@]3(C)C(=CC[C@@H]4[C@@]5(C)C[C@@H](O)[C@@H](O)[C@](C)(CO)[C@@H]5CC[C@]43C)[C@@H]2C1 | – | Non-toxic | – |

| Structure (SMILES) | IC50 (RAW264.7 [4]) | inhibition at 80 µM (RAW264.7 [1]) | Activity (RAW264.7 [2]) | viability at 40 µM [3] |
| --- | --- | --- | --- | --- |
| O=c1c(O)c(-c2ccc(O)c(O)c2)oc2cc(O)cc(O)c12 [QUERCETIN] | 16.6 µM | – | – | – |
